This passage reports IC50 results from ChEMBL document CHEMBL1148922, “Triterpenoids from Brazilian Ilex species and their in vitro antitrypanosomal activity” (J Nat Prod, 2004).

For one test, the system named is Trypanosoma brucei. The test can be described thus: Antitrypanosomal activity against Trypanosoma brucei S427 by microdilution method. The format is functional, organism-based. The procedure, abridged: (§1)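 In vitro test run by the WHO procedure, using serial microdilution in a 96-well microtiter integrated system.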
For another test, the system named is Trypanosoma cruzi. Briefly: Antitrypanosomal activity against Trypanosoma cruzi Tulahuen CL2 by microdilution method. The format is functional, organism-based. In short, it runs like this:
as §1
(In general: Dilution methods test growth across graded concentrations, often in twofold steps.)

Consider `CC1(C)CC[C@]2(C(=O)O)CC[C@]3(C)C(=CC[C@@H]4[C@@]5(C)CC[C@H](O[C@@H]6O[C@H](CO)[C@H](O)[C@H](O)[C@H]6O[C@@H]6O[C@H](CO)[C@@H](O)[C@H](O)[C@H]6O)C(C)(C)[C@@H]5CC[C@]43C)[C@@H]2C1`, for which the IC50 (in general, the concentration that inhibits the measured activity by half) in the test on Trypanosoma brucei was found to be 4 µM; in the test on Trypanosoma cruzi, 10 µM.

Turning to `C[C@H]1[C@H](C)CC[C@]2(C(=O)O[C@@H]3O[C@H](CO)[C@@H](O)[C@H](O)[C@H]3O)CC[C@]3(C)C(=CC[C@@H]4[C@@]5(C)CC[C@H](O[C@@H]6OC[C@H](O)[C@H](O[C@@H]7O[C@H](CO)[C@@H](O)[C@H](O)[C@H]7O)[C@H]6O)C(C)(C)[C@@H]5CC[C@]43C)[C@H]12` [MATESAPONIN 1], the 50% inhibitory concentration (IC50) with Trypanosoma brucei and in the test with Trypanosoma cruzi was greater than 32 µM each time.

Take `CC1CS(=O)(=O)CCN1/N=C/c1ccc([N+](=O)[O-])o1` (configuration not stated) [NIFURTIMOX]: the concentration for half-maximal inhibition (IC50) in the test on Trypanosoma cruzi stood at 0.39 µM. This counts as sub-micromolar.

For `CC1(C)CC[C@]2(C(=O)O[C@@H]3O[C@H](CO)[C@@H](O)[C@H](O)[C@H]3O)CC[C@]3(C)C(=CC[C@@H]4[C@@]5(C)CC[C@H](O[C@@H]6O[C@H](CO)[C@H](O)[C@H](O)[C@H]6O[C@@H]6O[C@H](CO)[C@@H](O)[C@H](O)[C@H]6O)C(C)(C)[C@@H]5CC[C@]43C)[C@@H]2C1`, the IC50 in the test with Trypanosoma brucei and in the test on Trypanosoma cruzi was greater than 32 µM throughout.

For `C[C@H]1CC[C@]2(C(=O)O)CC[C@]3(C)C(=CC[C@@H]4[C@@]5(C)CC[C@H](O[C@@H]6OC[C@H](O)[C@H](O)[C@H]6O)[C@](C)(CO)[C@@H]5CC[C@]43C)[C@@H]2[C@]1(C)O` [BREVICUSPISAPONIN 1], the IC50 with Trypanosoma brucei and in the test with Trypanosoma cruzi was greater than 32 µM each time.

Turning to `C[C@H]1[C@H](C)CC[C@]2(C(=O)O[C@@H]3O[C@H](CO[C@@H]4O[C@H](CO)[C@@H](O)[C@H](O)[C@H]4O)[C@@H](O)[C@H](O)[C@H]3O)CC[C@]3(C)C(=CC[C@@H]4[C@@]5(C)CC[C@H](O[C@@H]6OC[C@H](O)[C@H](O[C@@H]7O[C@H](CO)[C@@H](O)[C@H](O)[C@H]7O)[C@H]6O[C@@H]6O[C@@H](C)[C@H](O)[C@@H](O)[C@H]6O)C(C)(C)[C@@H]5CC[C@]43C)[C@H]12` [MATESAPONIN 4], the concentration for half-maximal inhibition (IC50) in the test with Trypanosoma brucei and in the test on Trypanosoma cruzi was greater than 32 µM in each case.

Turning to `C[C@@H]1CC[C@]2(C(=O)O[C@@H]3O[C@H](CO)[C@@H](O)[C@H](O)[C@H]3O)CC[C@]3(C)C(=CC[C@@H]4[C@@]5(C)CC[C@H](O[C@@H]6OC[C@H](O)[C@H](O[C@@H]7O[C@H](CO)[C@@H](O)[C@H](O)[C@H]7O)[C@H]6O)C(C)(C)[C@@H]5CC[C@]43C)[C@@H]2[C@]1(C)O` [ILEKUDINOSIDE E], the IC50 in the test with Trypanosoma brucei and in the test on Trypanosoma cruzi was greater than 32 µM throughout.

`CC(=O)O[C@H]1CC[C@]2(C)[C@H]3CC=C4[C@@H]5[C@@H](C)[C@H](C)CC[C@]5(C(=O)O)CC[C@@]4(C)[C@]3(C)CC[C@H]2C1(C)C` [O-ACETYLURSOLIC ACID]: the half-maximal inhibitory concentration (IC50) was 17 µM with Trypanosoma brucei and greater than 32 µM in the test on Trypanosoma cruzi.

For the molecule `C[C@H]1CC[C@]2(C(=O)O)CC[C@]3(C)C(=CC[C@@H]4[C@@]5(C)CC[C@H](O[C@@H]6OC[C@H](O)[C@H](O)[C@H]6O)C(CO)(CO)[C@@H]5CC[C@]43C)[C@@H]2[C@]1(C)O` [BREVICUSPISAPONIN 2], the IC50 in the test with Trypanosoma brucei was 16 µM; in the test on Trypanosoma cruzi, greater than 32 µM.

For the molecule `C[C@H]1[C@H](C)CC[C@]2(CO)CC[C@]3(C)C(=CC[C@@H]4[C@@]5(C)CC[C@H](O)C(C)(C)[C@@H]5CC[C@]43C)[C@H]12` [UVAOL], the IC50 with Trypanosoma brucei and in the test on Trypanosoma cruzi was greater than 32 µM each time.

`C[C@H]1[C@H](C)CC[C@]2(C(=O)O)CC[C@]3(C)C(=CC[C@@H]4[C@@]5(C)CC[C@H](O)C(C)(C)[C@@H]5CC[C@]43C)[C@H]12` [URSOLIC ACID]: the half-inhibitory concentration (IC50) in the test with Trypanosoma brucei and in the test with Trypanosoma cruzi was 4 µM throughout.

In the case of `C[C@@H]1CC[C@]2(C(=O)O[C@@H]3O[C@H](CO)[C@@H](O)[C@H](O)[C@H]3O)CC[C@]3(C)C(=CC[C@@H]4[C@@]5(C)CC[C@H](O)[C@@](C)(CO)[C@@H]5CC[C@]43C)[C@@H]2[C@]1(C)O` [PEDUNCULOSIDE], the IC50 in the test with Trypanosoma brucei and in the test on Trypanosoma cruzi was greater than 32 µM each time.

Turning to `CC(=O)OC[C@H]1O[C@@H](OC(=O)[C@]23CC[C@@H](C)[C@@](C)(OC(C)=O)[C@H]2C2=CC[C@@H]4[C@@]5(C)CC[C@H](O[C@@H]6OC[C@H](OC(C)=O)[C@H](O[C@@H]7O[C@H](COC(C)=O)[C@@H](OC(C)=O)[C@H](OC(C)=O)[C@H]7OC(C)=O)[C@H]6OC(C)=O)C(C)(C)[C@@H]5CC[C@@]4(C)[C@]2(C)CC3)[C@H](OC(C)=O)[C@@H](OC(C)=O)[C@@H]1OC(C)=O` [PERACETYL ILEXOSIDE II], the IC50 in the test on Trypanosoma brucei and in the test with Trypanosoma cruzi was greater than 32 µM in each case.

On to `C[C@H]1[C@H](C)CC[C@]2(C(=O)O[C@@H]3O[C@H](CO[C@@H]4O[C@H](CO)[C@@H](O)[C@H](O)[C@H]4O)[C@@H](O)[C@H](O)[C@H]3O)CC[C@]3(C)C(=CC[C@@H]4[C@@]5(C)CC[C@H](O[C@@H]6OC[C@H](O)[C@H](O[C@@H]7O[C@H](CO)[C@@H](O)[C@H](O)[C@H]7O)[C@H]6O)C(C)(C)[C@@H]5CC[C@]43C)[C@H]12` [MATESAPONIN 3], for which the half-maximal inhibitory concentration (IC50) in the test with Trypanosoma brucei and in the test on Trypanosoma cruzi was greater than 32 µM throughout.
